Values joined by “and” are separate entries in the source; they are usually repeats but may differ in a detail not shown here. Equal values may be shown once. Active and inactive are the calls of the source. The calls are words filed in the database; no cut-off is given here.
Columns and labels:
[1] = Dose required (i.v.) to reduce the lowering of arterial blood pressure caused by PAF in rats.; settings: Rattus norvegicus
[2] = species: Mus musculus; assay: Percent protection of PAF-induced mortality in mice after 7 hr; format: functional; parameters: concentration or dose not given beside the values
Method in brief: (§1)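 Duration study in male Swiss mice (22–26 g). Single 1 mg/kg iv dose of test compound at time 0. C18-PAF 100 µg/kg plus propranolol 1 mg/kg given iv via tail vein at the stated time after dosing, 10–40 mice per time point.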

[3] = test system: Mus musculus; assay: Compound was evaluated for the inhibition of PAF-induced mortality in mice, after intravenous administration of the drug; format: functional; settings: read-out: ID50 (the source's name)
[4] = species: Mus musculus; assay: Percent protection of PAF-induced mortality in mice after 24 hr; format: functional; parameters: concentration or dose not given beside the values
Method in brief: as §1

[5] = species: Mus musculus; assay: Percent protection of PAF-induced mortality in mice after 5 hr; format: functional; parameters: concentration or dose not given beside the values
Method in brief: as §1

[6] = species: Mus musculus; assay: Percent protection of PAF-induced mortality in mice after 17h; format: functional; parameters: concentration or dose not given beside the values
Method in brief: as §1

[7] = species: Mus musculus; assay: Percent protection of PAF-induced mortality in mice after 3h; format: functional; parameters: concentration or dose not given beside the values
Method in brief: as §1

[8] = species: Mus musculus; assay: Percent protection of PAF-induced mortality in mice after 0.5 hr; format: functional; parameters: concentration or dose not given beside the values
Method in brief: as §1

[9] = species: Mus musculus; assay: Percent protection of PAF-induced mortality in mice after 2 hr; format: functional; parameters: concentration or dose not given beside the values
Method in brief: as §1

[10] = species: Mus musculus; assay: Percent protection of PAF-induced mortality in mice after 5h; NP means no protection; format: functional, organism-based
Method in brief: (§2)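 Male Swiss mice (22–26 g) given compound as a single 1 mg/kg iv dose at time 0. At the stated time, C18-PAF 100 µg/kg plus propranolol 1 mg/kg injected into a lateral tail vein. […] 10–40 mice per time point.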

[11] = species: Mus musculus; assay: Percent protection of PAF-induced mortality in mice after 7h; NP means no protection; format: functional, organism-based
Method in brief: as §2

Question: Which results are given for `CCCCCCCCCCCCCCCCCCOC1C[C@H](COC(=O)N(Cc2cccc[n+]2CC)C(C)=O)CO1.[I-]` (some centres not stated)?
Answer: ID50 [1]: 0.031 mg/kg; Protection [2]: 100%; ED50 [3]: 0.012 mg/kg; Protection [4]: 60%; Protection [5]: 100%; Protection [6]: 93%

Question: Which results are given for `CCCCCCCCCCCCCCCCCC1CC(COC(=O)N(Cc2cccc[n+]2CC)C(C)=O)CO1.[I-]` (configuration not stated)?
Answer: Protection [7]: 16%; ID50 [1]: 0.05 mg/kg; Protection [8]: 100%; ED50 [3]: 0.36 mg/kg; Protection [9]: 16%; Protection [10]: inactive

Question: Which Protection [7] does the source give for `CC[n+]1ccccc1CN(C(C)=O)C(=O)OCC1COC(OCCCCCCCCCCCCCCCCOC)C1.[I-]` (configuration not stated) here?
Answer: 66%

Question: What about the ID50 [1] of the same compound?
Answer: 0.04 mg/kg

Question: And the Protection [8]?
Answer: 100%

Question: And the Protection [11]?
Answer: inactive

Question: And the ED50 [3]?
Answer: 0.0076 mg/kg

Question: And the Protection [9]?
Answer: 100%

Question: And the Protection [5]?
Answer: 59%

Question: With `CC[n+]1ccccc1CN(C(C)=O)C(=O)OCC1COC(OCCC(C)C)C1` (configuration not stated) as the compound, how does the ID50 [1] read?
Answer: 0.21 mg/kg

Question: Which ID50 [1] does the source give for `CCOC1CC(COC(=O)N(Cc2cccc[n+]2CC)C(C)=O)CO1` (configuration not stated) here?
Answer: 2.3 mg/kg

Question: What does the source list for `CCCCCCCCCCOCCCCCCOC1CC(COC(=O)N(Cc2cccc[n+]2CC)C(C)=O)CO1.[I-]` (configuration not stated)?
Answer: Protection [7]: 100%; ID50 [1]: 0.004 mg/kg; Protection [2]: 88%; Protection [8]: 100%; ED50 [3]: 0.0064 mg/kg; Protection [4]: 51%; Protection [9]: 100%; Protection [5]: 100%; Protection [6]: 40%

Question: With `CCCCCCCCCCCCCCCCCCO[C@@H]1C[C@H](COC(=O)N(Cc2cccc[n+]2CC)C(C)=O)CO1.[I-]` as the compound, how does the ID50 [1] read?
Answer: 0.066 mg/kg

Question: What about the Protection [2] of the same compound?
Answer: 100%

Question: And the ED50 [3]?
Answer: 0.03 mg/kg

Question: And the Protection [4]?
Answer: 38%

Question: What about the Protection [6] of the same compound?
Answer: 67%

Question: For `CC[n+]1ccccc1CN(C(C)=O)C(=O)OCC1COC(OCCCCCCOCCCc2ccccc2)C1.[I-]` (configuration not stated), which Protection [7] is on record?
Answer: 50%

Question: What about the ID50 [1] of the same compound?
Answer: 0.06 mg/kg

Question: And the ED50 [3]?
Answer: 0.073 mg/kg

Question: What about the Protection [9] of the same compound?
Answer: 100%

Question: What about the Protection [10] of the same compound?
Answer: inactive

Question: For `CC[n+]1ccccc1CN(C(C)=O)C(=O)OCC1COC(OCCCc2ccccc2)C1` (configuration not stated), which ID50 [1] is on record?
Answer: 0.12 mg/kg

Question: Which results are given for `CCCCCCCCCCCCCCCCCCNC(=O)OCC(COC(=O)N(Cc1cccc[n+]1CC)C(C)=O)OC.[Cl-]` (configuration not stated) [CV-6209]?
Answer: Protection [7]: 100%; ID50 [1]: 0.0078 mg/kg; Protection [2]: 100%; Protection [8]: 100%; ED50 [3]: 0.022 mg/kg; Protection [4]: 48%; Protection [9]: 100%; Protection [5]: 100%; Protection [6]: 95%

Question: For `CCCCCCCCCCCCCCCCOCC1CC(COC(=O)N(Cc2cccc[n+]2CC)C(C)=O)CO1.[Cl-]` (configuration not stated), which Protection [7] is on record?
Answer: 75%

Question: And the ID50 [1]?
Answer: 0.027 mg/kg

Question: What about the Protection [2] of the same compound?
Answer: 65%

Question: What about the ED50 [3] of the same compound?
Answer: 0.031 mg/kg

Question: What about the Protection [4] of the same compound?
Answer: 17%

Question: What about the Protection [9] of the same compound?
Answer: 100%

Question: And the Protection [5]?
Answer: 54%

Question: And the Protection [6]?
Answer: 44%

Question: With `CC[n+]1ccccc1CN(C(C)=O)C(=O)OCC1COC(OCCC(c2ccccc2)c2ccccc2)C1` (configuration not stated) as the compound, how does the ID50 [1] read?
Answer: 0.11 mg/kg

Question: For `CCCCCCCCCCCCCCCCCCCCOC1CC(COC(=O)N(Cc2cccc[n+]2CC)C(C)=O)CO1` (configuration not stated), which ID50 [1] is on record?
Answer: 0.048 mg/kg

Question: With `C=CCCCCCCOCCCCCCOC1CC(COC(=O)N(Cc2cccc[n+]2CC)C(C)=O)CO1.[I-]` (configuration not stated) as the compound, how does the Protection [7] read?
Answer: 88%

Question: And the ID50 [1]?
Answer: 0.063 mg/kg

Question: And the Protection [2]?
Answer: 40%

Question: What about the ED50 [3] of the same compound?
Answer: 0.024 mg/kg

Question: What about the Protection [9] of the same compound?
Answer: 100%

Question: And the Protection [5]?
Answer: 63%

Question: What about the Protection [6] of the same compound?
Answer: 20%

Question: Which results are given for `CCCCCCCCCCCCCCCCCCOC1CC(COC(=O)N(Cc2cccc[n+]2CC)C(C)=O)CO1.[Cl-]` (configuration not stated)?
Answer: Protection [7]: 100%; ID50 [1]: 0.026 mg/kg and 0.025 mg/kg; Protection [2]: 95%; Protection [8]: 100%; ED50 [3]: 0.023 mg/kg; Protection [4]: 48%; Protection [9]: 100%; Protection [5]: 100%; Protection [6]: 81%

Question: Which results are given for `CCCCCCCCCCCCCCCCOC1CC(COC(=O)N(Cc2cccc[n+]2CC)C(C)=O)CO1.[I-]` (configuration not stated)?
Answer: Protection [7]: 88%; ID50 [1]: 0.01 mg/kg; Protection [2]: 64%; Protection [8]: 100%; ED50 [3]: 0.024 mg/kg; Protection [4]: 44%; Protection [9]: 100%; Protection [5]: 61%; Protection [6]: 65%

Question: For `CC[n+]1ccccc1CN(C(C)=O)C(=O)OCC1COC(OCCCCCCOCCCCCc2ccccc2)C1.[I-]` (configuration not stated), which Protection [7] is on record?
Answer: 100%

Question: What about the ID50 [1] of the same compound?
Answer: 0.021 mg/kg

Question: What about the Protection [2] of the same compound?
Answer: 80%

Question: What about the Protection [8] of the same compound?
Answer: 100%

Question: And the ED50 [3]?
Answer: 0.0083 mg/kg

Question: What about the Protection [4] of the same compound?
Answer: 38%

Question: And the Protection [9]?
Answer: 100%

Question: And the Protection [5]?
Answer: 89%

Question: What about the Protection [6] of the same compound?
Answer: 38%

Question: Which ID50 [1] does the source give for `CC[n+]1ccccc1CN(C(C)=O)C(=O)OCC1COC(OCCCCCCOCc2ccc(-c3ccccc3)cc2)C1` (configuration not stated) here?
Answer: 0.012 mg/kg

Question: With `CCCCCCCCCCCCCCCCCCOCC1CC(COC(=O)N(Cc2cccc[n+]2CC)C(C)=O)CO1.[Cl-]` (configuration not stated) as the compound, how does the Protection [7] read?
Answer: 100%

Question: And the ID50 [1]?
Answer: 0.011 mg/kg

Question: And the Protection [2]?
Answer: 100%

Question: What about the ED50 [3] of the same compound?
Answer: 0.026 mg/kg

Question: What about the Protection [4] of the same compound?
Answer: 33%

Question: And the Protection [5]?
Answer: 100%

Question: And the Protection [6]?
Answer: 44%

— ChEMBL document CHEMBL1126180, “4-substituted 2-alkoxytetrahydrofurans as potent and long-lasting PAF antagonists” (J Med Chem, 1992)
